A short description of assay [1]: reduced viability of SK-BR-3 breast cancer cells – cell-based, 24 h, human, pilot screen (AID 572;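 active = viability at or below 10% of carrier control in both of two separate runs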;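 note: compound exposure lasted between 18 and 24 h rather than exactly 24 h; 100% = carrier-treated control wells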). Conditions: SK-BR-3 viability, CellTiter-Glo luminescence, at 10 µM, stronger effect = lower value.
A short description of assay [2]: HUVEC growth inhibition – cell-based, human, primary screen (AID 575;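 active = viability at or below 30% in both replicate assays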;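 note: 100% = median of untreated cell wells with 0.1% DMSO on each plate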). Conditions: HUVEC proliferation, CellTiter-Glo luminescence, 72 h; at 10 µM; stronger effect = lower value. The method in brief: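 System: primary human umbilical vein endothelial cells; Quantity: 1250 endothelial cells in each well; Buffer or medium: supplemented EBM, 2% fetal bovine serum; Doses: one dose, 10 µM final, 0.1% DMSO; Incubation: 72 h compound incubation; Technique: ATP-based CellTiter-Glo luminescent read; Evaluation: percent of median DMSO-control luminescence; Controls: vehicle and MePR control wells.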

The nature of assay [3]: H69AR cell proliferation blockers – human, duplicate replicates, primary screen (AID 580).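 Note: 100% = mean luminescence of untreated wells and 0% = no signal.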 The settings on record: H69AR lung tumor cells viability, ATP luminescence, 72 h; at 10 µM; stronger effect = lower value.
Assay [4] can be described thus: MRP1 drug-resistance reversers in H69AR cells – cell-based, doxorubicin co-treatment, pilot screen (AID 601;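 active = viability loss from added drug above about 55%, and viability with drug at most 40%, in both replicates, limit read from the data, passing the limit was not always enough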). Conditions: CellTiter-Glo, 72 h, at 10 µM; for differential viability (reversal): stronger effect = higher value.
Assay [5] can be described thus: yeast transport mutant growth inhibition pilot in 384-well plates, post-Golgi transport modulator project (AID 636; in the data active = inhibition above about 31%). The settings on record: absorbance 615 nm, about 18 h, stronger effect = higher value.
The nature of assay [6]: growth suppression of yeast trafficking mutant, preliminary HTS, modulators of trafficking downstream of Golgi apparatus project, 1536-format plate, OD 615 nm (AID 637; in the data active = inhibition above about 30%). Conditions: yeast transport mutant growth, absorbance 615 nm, 18 h; stronger effect = higher value.
[7] abbreviates: H69AR cells + 2 uM doxorubicin, measured here: viability with 2 uM doxorubicin, stronger effect = lower value.
The mark [8] stands for this setting: H69AR cells, compound alone cytotoxicity.

Calls of active or inactive are those of the source.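 Rule for the calls, unless noted: active = viability at or under a set limit in both replicates, limit being median viability minus 3 SD (cut at about 48% in these data, passing the limit was not always enough); inconclusive = at or under the limit in just one replicate; inactive = at or above the limit in both replicates.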

On to `CCOc1ccc2nc(SCC(=O)Nc3ncccn3)[nH]c2c1`, for which the viability in assay [1] was 92% (inactive); in assay [2] it was 97.4% (inactive); in assay [3], 105% (inactive); in assay [4] (setting [7]) it was 86.6%; in assay [4] (setting [8]), 105%. In assay [4] (H69AR cells + 2 uM doxorubicin), the differential viability (reversal) is 18.1% (inactive). Besides, the inhibition was -1.62% (inactive) in assay [5] and 3.45% (inactive) in assay [6].

For `O=C(C1CCCCC1)N1CC(=O)N2CCc3ccccc3C2C1` (centres undefined), the viability in assay [1] is 104% (inactive); in assay [2], 107% (inactive); in assay [3], 96.7% (inactive); in assay [4] (setting [7]) it was 100%; in assay [4] (setting [8]) it was 96.7%. The differential viability (reversal) in assay [4] (H69AR cells + 2 uM doxorubicin) was -3.46% (inactive). Besides, the inhibition in assay [5] was -0.91% (inactive); in assay [6], -0.83% (inactive).

Consider `COC(=O)Cn1c(CCS(=O)(=O)c2ccc(C)cc2)nc2ccccc21`, for which the viability in assay [1] is 99% (inactive); in assay [2], 96.5% (inactive); in assay [3] it was 76.4% (inactive); in assay [4] (setting [7]) it was 69.8%; in assay [4] (setting [8]), 76.4%. Also, in assay [4] (H69AR cells + 2 uM doxorubicin), the differential viability (reversal) was 6.58% (inactive). Besides, the inhibition in assay [5] is -0.91% (inactive); in assay [6], -1.64% (inactive).

Consider `CC(C)OC(=O)CCCCCN1C(=O)CSC1=S`, for which the viability in assay [1] was 108% (inactive); in assay [2], 86.7% (inactive); in assay [3], 68.2% (inactive); in assay [4] (setting [7]), 75.7%; in assay [4] (setting [8]), 68.2%. In addition, the differential viability (reversal) in assay [4] (H69AR cells + 2 uM doxorubicin) was -7.49% (inactive). Moreover, the results for the inhibition in assay [5] and in assay [6] were -0.67% (inactive) and -6.13% (inactive), respectively.

For `CC(C)OC(=O)c1cc(NC(=O)C2C3CCC(O3)C2C(=O)O)cc(C(=O)OC(C)C)c1` (centres undefined), the viability in assay [1] is 106% (inactive); in assay [2], 88.1% (inactive); in assay [3], 92.9% (inactive); in assay [4] (setting [7]), 89.9%; in assay [4] (setting [8]), 92.9%. In addition, the differential viability (reversal) in assay [4] (H69AR cells + 2 uM doxorubicin) was 3.01% (inactive). The figures for the inhibition in assay [5] and in assay [6] were -7.81% (inactive) and -1.09% (inactive), respectively.

As for `COc1ccc(C)cc1C(=O)CCC(=O)Nc1ccccc1N1CCOCC1`, the viability in assay [1] was 90% (inactive); in assay [2], 54% (inactive); in assay [3] it was 1.36% (active); in assay [4] (setting [7]), 2.85%; in assay [4] (setting [8]) it was 1.36%. The differential viability (reversal) in assay [4] (H69AR cells + 2 uM doxorubicin) is -1.5% (inactive). In addition, the inhibition is -6.27% (inactive) in assay [5] and 1.31% (inactive) in assay [6].

In the case of `COC(=O)c1ccccc1NC(=O)CN1CCC(n2nnc3cc(F)ccc32)CC1`, the viability in assay [1] is 64% (inactive); in assay [2], 94.9% (inactive); in assay [3], 100% (inactive); in assay [4] (setting [7]) it was 89.7%; in assay [4] (setting [8]), 100%. The differential viability (reversal) in assay [4] (H69AR cells + 2 uM doxorubicin) was 10.3% (inactive). Besides, the inhibition is -6.16% (inactive) in assay [5] and -1.27% (inactive) in assay [6].

For `O=C(CN(Cc1ccc(F)cc1)C(=O)c1ccco1)NCc1ccc(F)cc1`, the viability in assay [1] was 104% (inactive); in assay [2], 112% (inactive); in assay [3], 94.1% (inactive); in assay [4] (setting [7]), 75.6%; in assay [4] (setting [8]), 94.1%. The differential viability (reversal) in assay [4] (H69AR cells + 2 uM doxorubicin) is 18.5% (inactive). Further, the inhibition is -8% (inactive) in assay [5] and -6.91% (inactive) in assay [6].

As to `COc1ccc(C(=O)NCCC(C)C)cc1S(=O)(=O)N1CCOCC1`, the viability is 98% (inactive) in assay [1]; 98.8% (inactive) in assay [2]; 102% (inactive) in assay [3]; 94.2% in assay [4] (setting [7]); 102% in assay [4] (setting [8]). The differential viability (reversal) in assay [4] (H69AR cells + 2 uM doxorubicin) is 7.34% (inactive). In addition, the inhibition is -9.86% (inactive) in assay [5] and 2.73% (inactive) in assay [6].

Turning to `COc1ccc(-n2nc3cc(C)c(N)c(Br)c3n2)cc1`, the viability is 74% (inactive) in assay [1]; 85.6% (inactive) in assay [2]; 65.5% (inactive) in assay [3]; 98.9% in assay [4] (setting [7]); 65.5% in assay [4] (setting [8]). In addition, the differential viability (reversal) in assay [4] (H69AR cells + 2 uM doxorubicin) was -33.4% (inactive). For the same compound, the inhibition in assay [5] was -6.3% (inactive); in assay [6] it was -1.45% (inactive).

Regarding `CS(=O)(=O)N(CC(=O)N1CCCCCC1)c1ccc(Br)cc1`, the viability was 86% (inactive) in assay [1]; 96.5% (inactive) in assay [2]; 97.9% (inactive) in assay [3]; 80.6% in assay [4] (setting [7]); 97.9% in assay [4] (setting [8]). Also, the differential viability (reversal) in assay [4] (H69AR cells + 2 uM doxorubicin) is 17.2% (inactive). In addition, the inhibition in assay [5] is -7.47% (inactive); in assay [6] it was -10% (inactive).

Turning to `Cc1ccc(S(=O)(=O)NC(=O)NN2CCCCCC2)cc1`, the viability in assay [1] was 112% (inactive); in assay [2] it was 81.1% (inactive); in assay [3] it was 114% (inactive); in assay [4] (setting [7]), 100%; in assay [4] (setting [8]) it was 114%. Besides, the differential viability (reversal) in assay [4] (H69AR cells + 2 uM doxorubicin) is 14% (inactive). For the same compound, the inhibition in assay [5] is -3.38% (inactive); in assay [6] it was 4.17% (inactive).

For `CC(c1ccco1)N(Cc1ccco1)C(=O)Nc1ccccc1` (centres undefined), the viability in assay [1] is 108% (inactive); in assay [2], 76.3% (inactive); in assay [3] it was 91.2% (inactive); in assay [4] (setting [7]), 67.6%; in assay [4] (setting [8]) it was 91.2%. For the same compound, the differential viability (reversal) in assay [4] (H69AR cells + 2 uM doxorubicin) is 23.7% (inactive). The values for the inhibition in assay [5] and in assay [6] were 1.69% (inactive) and 6.72% (inactive), respectively.

For the compound `COC(=O)Nc1ccc(S(=O)(=O)N2CCCCCC2)cc1`, the viability in assay [1] was 99% (inactive); in assay [2] it was 93.7% (inactive); in assay [3], 80.3% (inactive); in assay [4] (setting [7]) it was 91%; in assay [4] (setting [8]) it was 80.3%. The differential viability (reversal) in assay [4] (H69AR cells + 2 uM doxorubicin) is -10.7% (inactive). In addition, the inhibition in assay [5] was -10.1% (inactive); in assay [6], -2% (inactive).

As for `CCn1nc(C(=O)O)c(=O)c2cc3c(cc21)OCO3`, the viability in assay [1] was 69% (inactive); in assay [2], 86.7% (inactive); in assay [3], 106% (inactive); in assay [4] (setting [7]), 99.3%; in assay [4] (setting [8]), 106%. The differential viability (reversal) in assay [4] (H69AR cells + 2 uM doxorubicin) was 6.56% (inactive). Also, the inhibition in assay [5] is -1.17% (inactive); in assay [6], 1.83% (inactive).

Take `Cc1cc2ccccc2c(=O)n1CC(=O)N(C)c1ccc(F)cc1`: the viability in assay [1] is 102% (inactive); in assay [2], 84.2% (inactive); in assay [3], 102% (inactive); in assay [4] (setting [7]), 98.9%; in assay [4] (setting [8]) it was 102%. Further, the differential viability (reversal) in assay [4] (H69AR cells + 2 uM doxorubicin) is 2.95% (inactive). Further, the inhibition was -2.3% (inactive) in assay [5] and -2.73% (inactive) in assay [6].

With `CC1(C)Cc2c(sc3c2C2=NCCN2C=N3)CS1`, the viability was 87% (inactive) in assay [1]; 108% (inactive) in assay [2]; 105% (inactive) in assay [3]; 99.4% in assay [4] (setting [7]); 105% in assay [4] (setting [8]). In assay [4] (H69AR cells + 2 uM doxorubicin), the differential viability (reversal) was 5.41% (inactive). In addition, the inhibition in assay [5] was 2.05% (inactive); in assay [6] it was 2.73% (inactive).

`CN(C)CCOC(c1ccccc1)c1ccccc1`: the viability is 78% (inactive) in assay [1]; 86.9% (inactive) in assay [2]; 87.6% (inactive) in assay [3]; 82.3% in assay [4] (setting [7]); 87.6% in assay [4] (setting [8]). In assay [4] (H69AR cells + 2 uM doxorubicin), the differential viability (reversal) was 5.28% (inactive). The inhibition in assay [5] is -1.69% (inactive); in assay [6] it was 2.5% (inactive).

Values taken from PubChem BioAssay.
